ChEMBL document CHEMBL5678805, “Intermittent administration of MEK inhibitor GDC-0973 plus PI3K inhibitor GDC-0941 triggers robust apoptosis and tumor growth inhibition” (Cancer Res, 2012)

Legend:
A549 = assay: Antitumor activity against human A549 cells harboring KRAS G12S/LKB1Q37/SMARCA4 Q729/CDKN2A mutant xenografted in mouse assessed as tumor growth inhibition at 5 mg/kg, po; assay type: functional; conditions: read-out: TGI
Method in brief: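 Single-agent dose ranging in human tumor xenograft mice at 2.5, 5 or 10 mg/kg oral. Tumor volume was measured by caliper as (L×W×W)/2. %TGI = 100×[1 − AUC(treatment/d)/AUC(vehicle/d)] from the fitted growth curve per dose group, relative to vehicle.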

[1] = molecular target: Tyrosine-protein kinase ABL1 (Homo sapiens, UniProt P00519); assay: Inhibition of Abl (unknown origin)
Sequence of Tyrosine-protein kinase ABL1 (P00519 whole entry): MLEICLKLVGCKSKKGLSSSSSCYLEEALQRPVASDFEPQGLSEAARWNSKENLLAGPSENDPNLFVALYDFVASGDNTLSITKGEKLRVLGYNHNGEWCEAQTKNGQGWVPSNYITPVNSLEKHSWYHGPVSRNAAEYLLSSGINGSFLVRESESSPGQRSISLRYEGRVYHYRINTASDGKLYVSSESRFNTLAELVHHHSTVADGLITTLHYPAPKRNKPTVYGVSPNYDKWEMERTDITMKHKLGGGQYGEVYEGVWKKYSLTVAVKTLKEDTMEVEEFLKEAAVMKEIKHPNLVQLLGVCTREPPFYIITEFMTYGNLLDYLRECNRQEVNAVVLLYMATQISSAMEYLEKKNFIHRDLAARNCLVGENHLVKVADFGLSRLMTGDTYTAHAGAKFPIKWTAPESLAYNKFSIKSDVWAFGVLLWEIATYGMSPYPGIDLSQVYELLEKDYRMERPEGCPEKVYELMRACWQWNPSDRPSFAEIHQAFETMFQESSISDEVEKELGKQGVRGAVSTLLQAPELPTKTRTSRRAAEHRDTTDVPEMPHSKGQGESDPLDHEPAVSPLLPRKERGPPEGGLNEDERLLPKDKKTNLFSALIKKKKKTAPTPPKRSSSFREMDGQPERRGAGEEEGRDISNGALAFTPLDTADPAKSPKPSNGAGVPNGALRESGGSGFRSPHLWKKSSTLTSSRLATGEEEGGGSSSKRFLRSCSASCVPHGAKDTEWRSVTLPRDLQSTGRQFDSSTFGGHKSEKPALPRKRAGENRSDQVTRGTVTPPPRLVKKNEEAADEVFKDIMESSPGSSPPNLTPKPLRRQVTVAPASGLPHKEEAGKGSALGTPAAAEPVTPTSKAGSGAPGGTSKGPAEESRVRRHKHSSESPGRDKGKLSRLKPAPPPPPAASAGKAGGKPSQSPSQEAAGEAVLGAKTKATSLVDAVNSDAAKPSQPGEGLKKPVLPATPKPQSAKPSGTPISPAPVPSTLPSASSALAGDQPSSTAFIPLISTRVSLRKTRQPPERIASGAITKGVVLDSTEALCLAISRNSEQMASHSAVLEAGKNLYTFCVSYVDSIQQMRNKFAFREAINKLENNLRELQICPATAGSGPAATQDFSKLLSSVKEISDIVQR

O=C(c1ccc(F)c(F)c1Nc1ccc(I)cc1F)N1CC(O)([C@@H]2CCCCN2)C1 [COBIMETINIB]
inhibition in vivo at 5 mg/kg (A549): 51.4%
IC50 [1]: > 10 µM
